≈ marks a conversion by molar mass, not a printed value. Calls of active or inactive are those of the source. No cut-off for these calls is given here. Non-standard residues stand in square brackets, D forms with d. Residues, ends and D or L forms follow the SMILES beside them. Trp(5-Cl) = N[C@@H](Cc1c[nH]c2ccc(Cl)cc12)C(=O)O; dAsn(3R-OH) = NC(=O)[C@H](O)[C@@H](N)C(=O)O; aIle = CC[C@@H](C)[C@H](N)C(=O)O; Orn = NCCC[C@H](N)C(=O)O
Legend:
K562 = experiment: Cytotoxicity against human K562 cells; assay type: functional, cell-based
MDA-MB-231 = experiment: Cytotoxicity against human MDA-MB-231 cells; assay type: functional, cell-based
HCT-116 = experiment: Cytotoxicity against human HCT116 cells; assay type: functional, cell-based
Staphylococcus aureus = experiment: Antibacterial activity against Staphylococcus aureus ATCC 25923 after 24 hrs by two fold serial dilution method; assay type: functional; details: ATCC 25923, 24 h
In short: (§1)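 Bacteria grown overnight in Mueller Hinton broth at 37 °C, centrifuged and washed twice with sterile water. Compounds dissolved in DMSO, then 2-fold serial dilutions 128 to 0.03 μg/mL in broth, final DMSO 1%. Inoculum ~10^7 cfu/mL added to reach final 5 × 10^5 cfu/mL. Incubated 24 h at 37 °C. MIC = lowest concentration inhibiting growth.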

A549 = experiment: Cytotoxicity against human A549 cells; assay type: functional, cell-based
Trichophyton rubrum = experiment: Antifungal activity against Trichophyton rubrum NBRC 9185; assay type: functional, organism-based
[1] = test system: Trichophyton mentagrophytes; experiment: Antifungal activity against Trichophyton mentagrophytes IFM 40996; assay type: functional, organism-based
Candida albicans = experiment: Antifungal activity against Candida albicans ATCC 10231; assay type: functional, organism-based
Enterococcus faecium = experiment: Antibacterial activity against Enterococcus faecium ATCC 19434 after 24 hrs by two fold serial dilution method; assay type: functional; details: ATCC 19434, 24 h; in short: as §1
SK-HEP1 = experiment: Cytotoxicity against human SKHEP1 cells; assay type: functional, cell-based
SNU-638 = experiment: Cytotoxicity against human SNU638 cells; assay type: functional, cell-based
Salmonella typhimurium = experiment: Antibacterial activity against Salmonella enterica ATCC 14028 after 24 hrs by two fold serial dilution method; assay type: functional; in short: as §1
Enterococcus faecalis = experiment: Antibacterial activity against Enterococcus faecalis ATCC 19433 after 24 hrs by two fold serial dilution method; assay type: functional; details: ATCC 19433, 24 h; in short: as §1
Aspergillus fumigatus = experiment: Antifungal activity against Aspergillus fumigatus HIC 6094; assay type: functional, organism-based
Escherichia coli = experiment: Antibacterial activity against Escherichia coli ATCC 25922 after 24 hrs by two fold serial dilution method; assay type: functional
In short: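 Overnight culture grown in Mueller Hinton broth at 37 °C, centrifuged and washed twice in sterile water. Compound dissolved in DMSO, serially 2-fold diluted in MHB from 128 to 0.03 μg/mL, with DMSO held at 1% final. Inoculum 5 × 10^5 cfu/mL final. Incubated 24 h at 37 °C. MIC taken as the lowest concentration inhibiting growth.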

Structure (SMILES) | Activity (K562) | Activity (MDA-MB-231) | Activity (HCT-116) | MIC (Staphylococcus aureus) [µg/mL] | Activity (A549) | Activity (Trichophyton rubrum) | Activity [1] | Activity (Candida albicans) | MIC (Enterococcus faecium) [µg/mL] | Activity (SK-HEP1) | Activity (SNU-638) | MIC (Salmonella typhimurium; Salmonella enterica subsp. enterica serovar Typhimurium) | MIC (Enterococcus faecalis) [µg/mL] | Activity (Aspergillus fumigatus) | MIC (Escherichia coli) | MIC (Salmonella typhimurium; ATCC 14028, 24 h) [µg/mL] | MIC (Escherichia coli; ATCC 25922, 24 h) [µg/mL]
CC[C@@H](C)[C@@H]1NC(=O)[C@@H](CC(C)C)NC(=O)[C@@H](C(C)C)NC(=O)[C@H](Cc2c[nH]c3ccc(Cl)cc23)NC(=O)[C@@H](CC(N)=O)NC(=O)[C@H](CCCN)NC1=O | inactive | inactive | inactive | 64 (≈ 82.6 µM) | inactive | inactive | inactive | inactive | 128 (≈ 165 µM) | inactive | inactive | inactive | 128 (≈ 165 µM) | inactive | inactive |  | 
CC[C@@H](C)[C@@H]1NC(=O)[C@@H](CC(C)C)NC(=O)[C@@H](C(C)C)NC(=O)[C@H](Cc2c[nH]c3ccc(Cl)cc23)NC(=O)[C@@H]([C@@H](O)C(N)=O)NC(=O)[C@H](CCCN)NC1=O (cyclo([Orn][dAsn(3R-OH)][Trp(5-Cl)][dV][dL][aIle])) | inactive | inactive | inactive | 8 (≈ 10.1 µM) | inactive | inactive | inactive | inactive | 16 (≈ 20.2 µM) | inactive | inactive |  | 16 (≈ 20.2 µM) | inactive | inactive | 16 (≈ 20.2 µM) | 
CC1(C)S[C@@H]2[C@H](NC(=O)[C@H](N)c3ccccc3)C(=O)N2[C@H]1C(=O)O [AMPICILLIN] |  |  |  | 0.13 (≈ 0.372 µM) |  |  |  |  | 0.25 (≈ 0.715 µM) |  |  |  | 0.5 (≈ 1.43 µM) |  |  | 0.13 (≈ 0.372 µM) | 8 (≈ 22.9 µM)

— ChEMBL document CHEMBL4130541, “Nicrophorusamides A and B, Antibacterial Chlorinated Cyclic Peptides from a Gut Bacterium of the Carrion Beetle Nicrophorus concolor” (2017)
